Converted amounts (≈) assume the structure as drawn. The source made the active and inactive calls. Unless noted, the calls are words filed in the database; no cut-off is given here.
What was measured:
[1] = target: T1, Lipoprotein lipase (Bos taurus) (UniProt P11151); test: Induction of bovine LPL stabilization using intralipid as substrate at 25 uM preincubated for 10 mins with human recombinant ANGPTL4 followed by substrate addition measured after 45 mins relative to control
T1 sequence (whole entry): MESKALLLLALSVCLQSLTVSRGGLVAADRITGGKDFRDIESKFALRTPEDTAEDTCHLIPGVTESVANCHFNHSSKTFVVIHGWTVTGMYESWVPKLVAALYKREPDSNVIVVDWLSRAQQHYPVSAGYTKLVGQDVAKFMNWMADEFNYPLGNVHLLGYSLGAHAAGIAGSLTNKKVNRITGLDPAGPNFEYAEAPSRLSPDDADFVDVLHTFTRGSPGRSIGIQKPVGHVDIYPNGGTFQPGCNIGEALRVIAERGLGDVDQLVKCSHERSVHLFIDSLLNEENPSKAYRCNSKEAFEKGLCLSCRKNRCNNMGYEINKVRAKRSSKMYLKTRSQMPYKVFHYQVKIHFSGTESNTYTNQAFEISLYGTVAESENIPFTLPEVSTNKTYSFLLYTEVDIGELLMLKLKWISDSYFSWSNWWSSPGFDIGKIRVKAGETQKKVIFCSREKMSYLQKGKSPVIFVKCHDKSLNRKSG
Outline: (§1)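 Compound in DMSO in buffer (50 mM potassium phosphate pH 7.4, 0.15 M NaCl, 0.01% Triton X-100), with human ANGPTL4 N-terminal fragment (aa 26-184, 75 nM final) and bovine LPL (15 nM final). Preincubated 10 min at 25 °C with shaking. Stopped after 45 min with 2.5% Triton X-100, and NEFA measured enzymatically. Activity normalised between DMSO+LPL+ANGPTL4 (0%) and DMSO+LPL (100%).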

[2] = target: T1, Lipoprotein lipase (Bos taurus); test: Induction of bovine LPL stabilization using intralipid as substrate at 6.25 uM preincubated for 10 mins with human recombinant ANGPTL4 followed by substrate addition measured after 45 mins relative to control; outline: as §1
[3] = target: T1, Lipoprotein lipase (Bos taurus); test: Induction of bovine LPL stabilization using intralipid as substrate at 12.5 uM preincubated for 10 mins with human recombinant ANGPTL4 followed by substrate addition measured after 45 mins relative to control; outline: as §1
Mus musculus = test: Hypolipidemic activity in C57B16/J mouse assessed as reduction in plasma triglyceride level at 10 mg/kg, ip qd administered for 4 days followed by olive oil injection through oral gavage one hour post last dose measured at 180 mins; type: functional, organism-based
Outline: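 Female C57B16/J mice, 8-9 weeks, about 18 g, n = 8/group. Given 10 mg/kg i.p. once daily for 4 days, 0.5 ml in PBS pH 7.4 with 3% DMSO and 0.2% Triton X-100. Fasted 8 h before the last dose, then 0.2 ml oral olive oil gavage 1 h after it. Tail-vein EDTA plasma taken at baseline and every 60 min to 180 min. TG measured enzymatically, reported as mean ± SD.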

[4] = target: T1, Lipoprotein lipase (Bos taurus); test: Induction of bovine LPL stabilization using intralipid as substrate at 3.12 uM preincubated for 10 mins with human recombinant ANGPTL4 followed by substrate addition measured after 45 mins relative to control; outline: as §1
Plasma = test: Drug level in human plasma treated with 1,3-Dioxo-2-(4-(piperidin-1-yl)-3-(p-tolylcarbamoyl)phenyl)isoindoline-5-carboxylic acid at 10 uM after 24 hrs by LC-MS/MS analysis; type: ADME, cell-free
[5] = Efflux ratio of apparent permeability from basolateral to apical over apical to basolateral side in human Caco2 cells at 10 uM after 15 to 60 mins; type: ADME, cell-based; conditions: Caco-2
[6] = Kinetic aqueous solubility of the compound in PBS at pH 1.2 after 2 hrs by LC-Ms analysis; type: physicochemical; conditions: read-out: Kinetic_solubility
Outline: (§2)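 Kinetic solubility from a 10 mM DMSO stock diluted 1:100 (1% DMSO, maximum detectable 0.1 mM) into PBS pH 7.4 or HCl-adjusted PBS at about pH 1.2. Incubated at 37 °C for 2 h in sealed glass vials, centrifuged at 10000 x g, 37 °C, 20 min, then LC-MS/MS.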

[7] = Fraction unbound in human plasma at 10 uM after 4 hrs by rapid equilibrium dialysis method; type: ADME, cell-free
Outline: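 Rapid equilibrium dialysis of pooled human plasma from two male and two female non-smoking donors. Compound typically 10 μM final, dialysed against isotonic phosphate buffer pH 7.4 at 37 °C for 4 h with rapid rotation. Proteins precipitated with methanol containing warfarin internal standard, then both compartments analysed by LC-MS/MS.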

[8] = Intrinsic clearance in human liver microsomes at 1 uM after 5 to 40 mins by LC-MS/MS analysis in presence of NADPH; type: ADME; conditions: read-out: CLH
Outline: (§3)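 Pooled liver microsomes (0.5 mg/ml) with compound at 1 μM in 0.1 M phosphate buffer pH 7.4. Reaction started with NADPH 1 mM. Sampled at 0, 5, 15 and 40 min in duplicate, quenched with acetonitrile containing warfarin, then LC-MS/MS.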

[9] = Half life in human liver microsomes at 1 uM; type: ADME; outline: as §3
[10] = Half life in human hepatocytes at 1 uM; type: ADME, cell-based, Hepatocyte
Outline: (§4)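 Freshly isolated human hepatocytes (0.5 x 10⁶ cells/ml) in Williams medium E with compound at 1 μM. Reaction started by adding cells. Sampled at 0, 10, 30 and 60 min in duplicate, quenched with acetonitrile containing warfarin, then LC-MS/MS.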

[11] = Apparent permeability across apical to basolateral side in human Caco2 cells at 10 uM after 15 to 60 mins; type: ADME, cell-based; conditions: Caco-2
Outline: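 Caco-2 monolayers washed with pre-warmed HBSS, then donor solution applied. Transport run with apical pH 6.5 and basolateral pH 7.4. Monolayer integrity checked by TEER and by mannitol permeability. Papp derived from transport rates.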

[12] = Apparent permeability across basolateral to apical side in human Caco2 cells at 10 uM after 15 to 60 mins; type: ADME, cell-based; conditions: Caco-2
[13] = Kinetic aqueous solubility of the compound in PBS at pH 7.4 after 2 hrs by LC-MS/MS analysis; type: physicochemical; conditions: read-out: Kinetic_solubility; outline: as §2
[14] = Stability of the compound in human plasma after 4 hrs at 37 degC by mass spectrometric analysis; type: ADME, cell-free; conditions: read-out: Stability
Outline: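 Plasma test solution (pooled human plasma, typically 10 μM compound) held at 37 °C for 4 h, matching the dialysis time. A reference sample was frozen immediately. Proteins precipitated with methanol containing warfarin, then LC-MS/MS. Stability expressed on a relative basis.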

[15] = Intrinsic clearance in human hepatocytes assessed per 10^6 cells at 1 uM after 10 to 60 mins by LC-MS/MS analysis in presence of NADPH; type: ADME, cell-based, Hepatocyte; conditions: read-out: CLH; outline: as §4
Lipoprotein lipase = target: T2, Lipoprotein lipase (Bos taurus, UniProt P11151); test: Induction of bovine LPL stabilization using intralipid as substrate preincubated for 10 mins with human recombinant ANGPTL4 followed by substrate addition measured after 45 mins relative to control; outline: as §1
T2 sequence (P11151 whole entry): T1 sequence (whole entry)

[16] = Half life in human plasma after 24 hrs; type: ADME, cell-free

Row | Structure (SMILES) | Activity [1] | Activity [2] | Activity [3] | Activity [4] | further results
1 | Cc1ccc(NC(=O)c2cc(-c3cc4cc(C(=O)O)ccc4[nH]3)ccc2N2CCCCC2)cc1 | 24.5% | 101% | 85.5% | 35% | Activity (Mus musculus): Active
2 | Cc1ccc(NC(=O)c2cc(NC(=O)c3cc(C(=O)O)ccc3C(=O)O)ccc2N2CCCCC2)cc1 | 38.8% | inactive | inactive | inactive | Drug metabolism (Plasma): metabolite_detected
3 | Cc1ccc(NC(=O)c2cc(-c3cc4cc(C(=O)O)ccc4o3)ccc2N2CCCCC2)cc1 | 67.9% | 49.8% | 76% | inactive | efflux ratio at 10 µM [5]: 1.5; solubility kinetic at 2 h [6]: 7 µM (≈ 3.18 µg/mL); Fu [7]: < 0.01%; microsomal CLint at 1 µM [8]: < 17 µL/min/mg; half-life at 1 µM [9]: > 1.33 h; half-life at 1 µM [10]: 0.667 h; Papp A→B at 10 µM [11]: 1.2 ×10⁻⁶ cm/s; Activity (Mus musculus): Active; Papp B→A at 10 µM [12]: 1.8 ×10⁻⁶ cm/s; solubility kinetic at 2 h [13]: < 2 µM; remaining at 4 h [14]: 93%; hepatocyte CLint at 1 µM [15]: 35 µL/min/1e6 cells
4 | Cc1ccc(NC(=O)c2cc(N3C(=O)c4ccc(C(=O)O)cc4C3=O)ccc2N2CCCCC2)cc1 | 93.8% | inactive | 90% | inactive | efflux ratio at 10 µM [5]: 2.7; Papp A→B at 10 µM [11]: 12 ×10⁻⁶ cm/s; EC50 (Lipoprotein lipase): 6.6 µM; Activity (Mus musculus): inactive; half-life [16]: 1.5 h; Papp B→A at 10 µM [12]: 31 ×10⁻⁶ cm/s; solubility kinetic at 2 h [13]: 80 µM (≈ 38.7 µg/mL); remaining at 4 h [14]: 2%
5 | Cc1ccc(NC(=O)c2cc(NC(=O)c3ccc(C(=O)O)cc3C(=O)O)ccc2N2CCCCC2)cc1 | 30.6% | inactive | inactive | inactive | Drug metabolism (Plasma): metabolite_detected
6 | Cc1ccc(NC(=O)c2cc(N)ccc2N2CCCCC2)cc1 | inactive | inactive | inactive | inactive | Drug metabolism (Plasma): metabolite_detected
7 | Cc1ccc(NC(=O)c2cc(-n3cc4cc(C(=O)O)ccc4n3)ccc2N2CCCCC2)cc1 | 89.7% | 11.2% | 90.6% | inactive | EC50 (Lipoprotein lipase): 5 µM; Activity (Mus musculus): Active
8 | O=C(O)c1ccc2c(c1)C(=O)N(c1ccc(N3CCCCC3)c(C(=O)Nc3ccc(C(F)(F)F)cc3)c1)C2=O | 81.6% | inactive | 54.6% | inactive | 
9 | COC(=O)c1ccc2c(c1)C(=O)N(c1ccc(N3CCCCC3)c(C(=O)Nc3ccc(C)cc3)c1)C2=O | inactive | inactive | inactive | inactive | 
10 | Cc1ccc(NC(=O)c2cc(Nc3ccccc3)cc(N3C(=O)c4ccc(C(=O)O)cc4C3=O)c2)cc1 | 89.4% | 4.2% | 73.1% | inactive | 
11 | CCCCCCCCCCNc1ccc(N2C(=O)c3ccc(C(=O)O)cc3C2=O)cc1C(=O)Nc1ccc(C)cc1 | 19.2% | 5.9% | 10% | 13.6% | 
12 | O=C(O)c1ccc2c(c1)C(=O)N(c1ccc(N3CCCCC3)c(C(=O)Nc3ccccc3-c3ccccc3)c1)C2=O | 68.5% | 60.1% | 63.3% | inactive | 
13 | CCc1ccc(NC(=O)c2cc(N3C(=O)c4ccc(C(=O)O)cc4C3=O)ccc2N2CCCCC2)cc1 | 47% | 32.4% | 36.5% | inactive | 
14 | Cc1ccc(NC(=O)c2ccc(N3CCCCC3)c(N3C(=O)c4ccc(C(=O)O)cc4C3=O)c2)cc1 | 79% | inactive | 81.3% | inactive | 
15 | O=C1c2ccccc2C(=O)N1c1ccccc1 | inactive | inactive | inactive | inactive | 
16 | Cc1ccc(NC(=O)c2cc(-c3nc4ccc(C(=O)O)cc4[nH]3)ccc2N2CCCCC2)cc1 | 49% | inactive | inactive | inactive | Activity (Mus musculus): Active
17 | Cc1ccc(NC(=O)c2ccc(N3CCCCC3)cc2N2C(=O)c3ccc(C(=O)O)cc3C2=O)cc1 | 96.7% | inactive | inactive | inactive | 
18 | Cc1ccc(NC(=O)c2cc(N3C(=O)c4ccc(C#N)cc4C3=O)ccc2N2CCCCC2)cc1 | inactive | inactive | inactive | inactive | 
19 | CCc1cccc(NC(=O)c2cc(N3C(=O)c4ccc(C(=O)O)cc4C3=O)ccc2Nc2ccccc2)c1 | 52.2% | 44.3% | 63.9% | inactive | 
20 | Cc1ccc(NC(=O)c2cc(N3C(=O)c4ccc(C(=O)O)cc4C3=O)ccc2Br)cc1 | inactive | inactive | inactive | inactive | 
